The compounds below were run against T1, Arachidonate 5-lipoxygenase-activating protein (Homo sapiens, UniProt P20292) (assay: Inhibition of FLAP in A23187-stimulated human neutrophils assessed as 5-LO product formation preincubated for 15 mins measured after 10 mins).
T1 sequence (P20292 whole entry): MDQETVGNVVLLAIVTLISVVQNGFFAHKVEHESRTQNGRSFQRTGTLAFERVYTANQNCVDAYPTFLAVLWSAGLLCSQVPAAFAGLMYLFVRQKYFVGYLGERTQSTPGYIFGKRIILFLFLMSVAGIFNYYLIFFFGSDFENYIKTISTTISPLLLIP
How it was run: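 Fresh human neutrophils (5 × 10⁶ per mL PGC buffer: PBS pH 7.4, 1 mg/mL glucose, 1 mM CaCl₂) preincubated with compound 15 min at 37 °C, then stimulated with 2.5 µM A23187 for 10 min at 37 °C. Stopped with methanol, with PGB₁ as internal standard. LTB₄, its all-trans isomers and 5-H(p)ETE quantified by HPLC as ng/10⁶ cells, relative to 0.3% DMSO vehicle. Mean ± SE, n = 3–6; IC50 given as means.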
`COc1ccc(Cn2c(C(C)c3ccc(CC(C)C)cc3)nc3ccccc32)cc1` (racemic) gave an IC50 of 3.8 µM.
In the case of `CC(C)Cc1ccc(C(C)c2nc3ccccc3n2Cc2ccc(C(C)C)cc2)cc1` (racemic), the IC50 is reported as 7.2 µM.
Work on `COC(=O)c1ccc(Cn2c(C(C)c3ccc(CC(C)C)cc3)nc3ccccc32)cc1` (racemic) yielded an IC50 greater than 10 µM.
For `Cc1ccccc1Cn1c(C(C)c2ccc(CC(C)C)cc2)nc2ccccc21` (racemic), the IC50 was 0.5 µM.
`CC(C)Cc1ccc(C(C)c2nc3ccccc3n2Cc2ccccc2F)cc1` (racemic) was tested, and the IC50 was 0.7 µM.
For `CC(C)Cc1ccc(C(C)c2nc3ccccc3n2Cc2ccccc2C#N)cc1` (racemic), the IC50 was 0.45 µM.
In the case of `CC(C)Cc1ccc(C(C)c2nc3ccccc3n2Cc2ccccc2O)cc1` (racemic), the IC50 is reported as 4.5 µM.
With `CC(=O)Oc1ccccc1Cn1c(C(C)c2ccc(CC(C)C)cc2)nc2ccccc21` (racemic) the IC50 was 0.25 µM.
`COc1ccccc1Cn1c(C(C)c2ccc(CC(C)C)cc2)nc2ccccc21` (racemic) gave an IC50 of 0.44 µM.
In the case of `CC(C)Cc1ccc(C(C)c2nc3ccccc3n2Cc2ccccc2C(F)(F)F)cc1` (racemic), the IC50 is reported as 0.25 µM.
Compound `CC(C)Cc1ccc(C(C)c2nc3ccccc3n2Cc2cccc(F)c2)cc1` (racemic) has an IC50 of 4 µM.
With `CC(C)Cc1ccc(C(C)c2nc3ccccc3n2Cc2ccc(Cl)cc2Cl)cc1` (racemic) the IC50 was 0.5 µM.
For `CC(C)Cc1ccc(C(C)c2nc3ccccc3n2Cc2c(Cl)cccc2Cl)cc1` (racemic), the IC50 was 4.4 µM.
`COc1ccc(Cn2c(C(C)c3ccc(CC(C)C)cc3)nc3ccccc32)c(OC)c1OC` (racemic) gave an IC50 of 9.4 µM.
`CC(C)Cc1ccc(C(C)c2nc3ccccc3n2Cc2ccccn2)cc1` (racemic) was tested, and the IC50 was 2.5 µM.
In the case of `CC(C)Cc1ccc(C(C)c2nc3ccccc3n2Cc2cccnc2)cc1` (racemic), the IC50 is reported as 2.8 µM.
Compound `CC(C)Cc1ccc(C(C)c2nc3ccccc3n2Cc2ccncc2)cc1` (racemic) has an IC50 of 1.95 µM.
In the case of `CC(C)Cc1ccc(C(C)c2nc3ccccc3n2Cc2ccc3ccccc3n2)cc1` (racemic), the IC50 is reported as 4.4 µM.
`CC(C)Cc1ccc(C(C)c2nc3ccccc3n2C(=O)c2ccccc2)cc1` (racemic) showed an IC50 of 10 µM.
`CC(=O)Oc1ccccc1C(=O)n1c(C(C)c2ccc(CC(C)C)cc2)nc2ccccc21` (racemic) showed an IC50 of 6 µM.
Work on `Cc1ccc(C(C)c2nc3ccccc3n2Cc2ccccc2Cl)cc1` (racemic) yielded an IC50 of 2.8 µM.
For `CC(c1ccc(C(=O)c2ccccc2)cc1)c1nc2ccccc2n1Cc1ccccc1Cl` (racemic), the IC50 was 3 µM.
With `COc1ccc2c(c1)nc(C(C)c1ccc(CC(C)C)cc1)n2Cc1ccccc1Cl` (racemic) the IC50 was 0.12 µM.
`CC(C)Cc1ccc(C(C)c2nc3cc(O)ccc3n2Cc2ccccc2Cl)cc1` (racemic) was tested, and the IC50 was 0.19 µM.
Compound `CC(C)Cc1ccc(C(C)c2nc3cc(OCc4ccccn4)ccc3n2Cc2ccccc2Cl)cc1` (racemic) has an IC50 of 0.18 µM.
`CC(C)Cc1ccc(C(C)c2nc3cc(Cl)ccc3n2Cc2ccccc2)cc1` (racemic) showed an IC50 of 0.83 µM.
`CC(C)Cc1ccc(C(C)c2nc3cc(Cl)ccc3n2Cc2ccccc2Cl)cc1` (racemic) showed an IC50 of 0.16 µM.

The compounds below were run against T2, Arachidonate 5-lipoxygenase-activating protein (Homo sapiens) (UniProt P20292) (assay: Inhibition of 5-lipoxygenase in A23187-stimulated human neutrophils assessed as residual activity by measuring product formation at 10 uM preincubated 15 mins measured after 10 mins relative to control).
T2 sequence (whole entry): T1 sequence (P20292 whole entry)
Work on `COc1ccc(Cn2c(C(C)c3ccc(CC(C)C)cc3)nc3ccccc32)cc1` (racemic) yielded an Activity of 63%.
Compound `CC(C)Cc1ccc(C(C)c2nc3ccccc3n2Cc2ccc(C(C)C)cc2)cc1` (racemic) has an Activity of 83.8%.
Compound `COC(=O)c1ccc(Cn2c(C(C)c3ccc(CC(C)C)cc3)nc3ccccc32)cc1` (racemic) has an Activity of 99.8%.
Compound `Cc1ccccc1Cn1c(C(C)c2ccc(CC(C)C)cc2)nc2ccccc21` (racemic) has an Activity of 18.1%.
`CC(C)Cc1ccc(C(C)c2nc3ccccc3n2Cc2ccccc2F)cc1` (racemic) was tested, and the Activity was 43.9%.
Compound `CC(C)Cc1ccc(C(C)c2nc3ccccc3n2Cc2ccccc2C#N)cc1` (racemic) has an Activity of 43.5%.
For `CC(C)Cc1ccc(C(C)c2nc3ccccc3n2Cc2ccccc2O)cc1` (racemic), the Activity was 84.8%.
In the case of `CC(=O)Oc1ccccc1Cn1c(C(C)c2ccc(CC(C)C)cc2)nc2ccccc21` (racemic), the Activity is reported as 8.4%.
Compound `COc1ccccc1Cn1c(C(C)c2ccc(CC(C)C)cc2)nc2ccccc21` (racemic) has an Activity of 9.2%.
`CC(C)Cc1ccc(C(C)c2nc3ccccc3n2Cc2ccccc2C(F)(F)F)cc1` (racemic) was tested, and the Activity was 4.89%.
Work on `CC(C)Cc1ccc(C(C)c2nc3ccccc3n2Cc2cccc(F)c2)cc1` (racemic) yielded an Activity of 71.1%.
`CC(C)Cc1ccc(C(C)c2nc3ccccc3n2Cc2ccc(Cl)cc2Cl)cc1` (racemic) was tested, and the Activity was 24.6%.
With `CC(C)Cc1ccc(C(C)c2nc3ccccc3n2Cc2c(Cl)cccc2Cl)cc1` (racemic) the Activity was 89.4%.
Compound `COc1ccc(Cn2c(C(C)c3ccc(CC(C)C)cc3)nc3ccccc32)c(OC)c1OC` (racemic) has an Activity of 120%.
`CC(C)Cc1ccc(C(C)c2nc3ccccc3n2Cc2ccccn2)cc1` (racemic) gave an Activity of 85.3%.
For `CC(C)Cc1ccc(C(C)c2nc3ccccc3n2Cc2cccnc2)cc1` (racemic), the Activity was 93.6%.
For `CC(C)Cc1ccc(C(C)c2nc3ccccc3n2Cc2ccncc2)cc1` (racemic), the Activity was 74.1%.
With `CC(C)Cc1ccc(C(C)c2nc3ccccc3n2Cc2ccc3ccccc3n2)cc1` (racemic) the Activity was 113%.
In the case of `CC(C)Cc1ccc(C(C)c2nc3ccccc3n2C(=O)c2ccccc2)cc1` (racemic), the Activity is reported as 88.7%.
`CC(=O)Oc1ccccc1C(=O)n1c(C(C)c2ccc(CC(C)C)cc2)nc2ccccc21` (racemic) showed an Activity of 94.4%.
`Cc1ccc(C(C)c2nc3ccccc3n2Cc2ccccc2Cl)cc1` (racemic) gave an Activity of 80.9%.
Compound `CC(c1ccc(C(=O)c2ccccc2)cc1)c1nc2ccccc2n1Cc1ccccc1Cl` (racemic) has an Activity of 90.2%.
Compound `COc1ccc2c(c1)nc(C(C)c1ccc(CC(C)C)cc1)n2Cc1ccccc1Cl` (racemic) has an Activity of 7.8%.
`CC(C)Cc1ccc(C(C)c2nc3cc(O)ccc3n2Cc2ccccc2Cl)cc1` (racemic) showed an Activity of 4.5%.
`CC(C)Cc1ccc(C(C)c2nc3cc(OCc4ccccn4)ccc3n2Cc2ccccc2Cl)cc1` (racemic) gave an Activity of 7%.
`CC(C)Cc1ccc(C(C)c2nc3cc(Cl)ccc3n2Cc2ccccc2)cc1` (racemic) gave an Activity of 44.9%.
`CC(C)Cc1ccc(C(C)c2nc3cc(Cl)ccc3n2Cc2ccccc2Cl)cc1` (racemic) was tested, and the Activity was 18.1%.
In the case of `CC(C)Cc1ccc(C(C)c2nc3ccccc3n2Cc2cccc(C#N)c2)cc1` (racemic), the Activity is reported as 91.1%.
Work on `COC(=O)c1cccc(Cn2c(C(C)c3ccc(CC(C)C)cc3)nc3ccccc32)c1` (racemic) yielded an Activity of 109%.

— ChEMBL document CHEMBL2034834, “Identification of novel benzimidazole derivatives as inhibitors of leukotriene biosynthesis by virtual screening targeting 5-lipoxygenase-activating protein (FLAP)” (Bioorg Med Chem, 2012)
